# Assay results gathered from unrelated publications.
# Each line is one published result; the experiments were not run side by side.
# Organism: Mycolicibacterium smegmatis
# Observed: microbial growth
SMILES,assay,test system,conditions,MIC
CCOCCOc1ccc(-c2c[nH]c(N)n2)cc1,,ATCC700084 MC^2155,48 h,> 200 µM
Cc1ccc(Nc2nc(-c3cc(C(=O)Nc4ccc(O)cc4)no3)cs2)cc1,,MC2155,,> 64 µg/mL
CC[C@@H](CO)NCCN[C@@H](CC)CO,resazurin,MC^2155,24 h,0.78 µg/mL
NC[C@H]1O[C@H](O[C@H]2[C@H](O)[C@@H](O[C@H]3O[C@H](CO)[C@@H](O)[C@H](N)[C@H]3O)[C@H](N)C[C@@H]2N)[C@H](N)C[C@@H]1O,broth dilution,,72 h,1 µg/mL
CCCCCCc1ccc(-c2nc(N)[nH]c2C(F)(F)F)cc1,broth dilution,ATCC700084 MC^2155,,> 200 µM
CC(=O)O[C@H]1C[C@@]2(C)[C@@H](C[C@@H](O)[C@H]3[C@@]4(C)CC[C@@H](O)[C@@H](C)[C@@H]4CC[C@@]32C)/C1=C(\CCC=C(C)C)C(=O)O,resazurin,MC^2155,24 h,50 µg/mL
Cl.N=C(N)N/N=C/c1ccc(-c2ccc(/C=N/Nc3ccccc3Cl)cc2)cc1,,MC2155,,1.7 µg/mL
CCCCCCCCCCC[C@@H](C[C@@H]1OC(=O)[C@H]1CCCCCC)OC(=O)[C@H](CC(C)C)NC=O,resazurin,MC^2155,,48 µg/mL
CO[C@H]1/C=C/O[C@@]2(C)Oc3c(C)c(O)c4c(O)c(c(/C=N/N5CCN(C)CC5)c(O)c4c3C2=O)NC(=O)/C(C)=C\C=C\[C@H](C)[C@H](O)[C@@H](C)[C@@H](O)[C@@H](C)[C@H](OC(C)=O)[C@@H]1C,broth dilution,ATCC700084 MC^2155,,8 µg/mL
Cc1ccc(Nc2nc(-c3cc(C(=O)Nc4ccccc4)no3)cs2)cc1,,MC2155,,> 64 µg/mL
CCOc1ccc(-c2c[nH]c(N)n2)cc1,,ATCC700084 MC^2155,48 h,200 µM
NCC[C@H](O)C(=O)N[C@@H]1C[C@H](N)[C@@H](O[C@H]2O[C@H](CN)[C@@H](O)[C@H](O)[C@H]2O)[C@H](O)[C@H]1O[C@H]1O[C@H](CO)[C@@H](O)[C@H](N)[C@H]1O,broth dilution,MC2155,,≤ 0.5 µg/mL
NC[C@@H]1O[C@H](O[C@H]2[C@@H](O)[C@H](O[C@@H]3[C@@H](O)[C@H](N)C[C@H](N)[C@H]3O[C@H]3O[C@H](CO)[C@@H](O)[C@H](O)[C@H]3N)O[C@@H]2CO)[C@H](N)[C@@H](O)[C@@H]1O,broth dilution,,72 h,0.5 µg/mL
C[C@H]1COc2c(N3CCN(C)CC3)c(F)cc3c(=O)c(C(=O)O)cn1c23,resazurin,MC^2155,24 h,0.14 µg/mL
O=C(Nc1ccccc1)c1cc(-c2csc(Nc3ccc(Cl)cc3)n2)on1,,MC2155,,> 64 µg/mL
COc1ccc(-c2c[nH]c(N)n2)cc1,,ATCC700084 MC^2155,48 h,200 µM
CO/N=C(\C(=O)N[C@@H]1C(=O)N2C(C(=O)O)=C(COC(C)=O)CS[C@H]12)c1csc(N)n1,resazurin,MC^2155,24 h,75 µg/mL
